pIC50: −log10 of the molar value. Calls of active or inactive are those of the source. The calls are words filed in the database; no cut-off is given here.
Experiments:
A549 = experiment: Antiproliferative activity against human A549 cells after 24 to 72 hrs by SRB assay; format: functional, cell-based
Outline: (§1)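 Cells from ATCC were grown at 37 °C in 5% CO2, in RPMI 1640 (A549, HCT116, SNU-638) or DMEM (MDA-MB-231, SK-HEP-1, MRC5) with 10% FBS. They were seeded at 6 × 10^3 cells/well for 24 h, then exposed for 72 h. Cells were TCA-fixed, stained with 0.4% SRB, and read at 515 nm against day-zero plates. IC50 came from nonlinear regression, as means ± SD.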

MDA-MB-231 = experiment: Antiproliferative activity against human MDA-MB-231 cells after 24 to 72 hrs by SRB assay; format: functional, cell-based; outline: as §1
SNU-638 = experiment: Antiproliferative activity against human SNU638 cells after 24 to 72 hrs by SRB assay; format: functional, cell-based; outline: as §1
HCT-116 [1] = experiment: Growth inhibition of human HCT116 cells after 24 hrs by SRB assay; format: functional, cell-based
Outline: (§2)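 SRB assay. Cells were seeded at 6 × 10^3/well, grown 24 h, then fixed as day-zero controls or treated 24 or 48 h. They were fixed with 10% TCA and stained with 0.4% SRB in 1% acetic acid; dye was dissolved in 10 mM Tris pH 10.0 and read at 515 nm. Proliferation was normalized to day zero and control, and IC50 came from nonlinear regression. n = 3.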

HCT-116 [2] = experiment: Induction of autophagy in human HCT116 cells assessed as vacuole formation in cytoplasm at 20 uM by inverted phase contrast microscopy relative to control; format: functional, cell-based
Outline: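 HCT116 cells were exposed to 20 μM compound or vehicle. Cytoplasmic vacuoles were inspected and photographed under an inverted phase-contrast microscope at 100×.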

HCT-116 [3] = experiment: Induction of autophagy in human HCT116 cells assessed as upregulation of LAMP1 expression at 10 to 30 uM after 24 hrs by Western blot analysis; format: functional, cell-based
Outline: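 HCT116 cells were cultured 24 h with the indicated concentrations. Lysates were made in SDS buffer with NaF and orthovanadate and quantified by BCA; 10–30 μg protein was separated by 6–15% SDS-PAGE and transferred to PVDF. After 5% BSA blocking, blots were probed for LC3-II, beclin 1, p62, LAMP1 and cathepsin D, with ECL detection.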

[4] = target: Mitogen-activated protein kinase; ERK1/ERK2 (Homo sapiens) (UniProt P27361+P28482); experiment: Inhibition of ERK1/2 phosphorylation in human HCT116 cells after 24 hrs by Western blot analysis; format: cell-based
[5] = target: c-Jun N-terminal kinase, JNK (Homo sapiens) (UniProt P45983+P53779+P45984); experiment: Activation of JNK in human HCT116 cells after 24 hrs by Western blot analysis; format: cell-based
[6] = target: Cellular tumor antigen p53 (Homo sapiens) (UniProt P04637); experiment: Induction of p53 expression in human HCT116 cells after 24 hrs by Western blot analysis; format: cell-based
[7] = target: Cellular tumor antigen p53 (Homo sapiens) (UniProt P04637); experiment: Induction of p53 expression in human HCT116 cells assessed as increase in p21 levels after 24 hrs by Western blot analysis; format: cell-based
HCT-116 [8] = experiment: Growth inhibition of human HCT116 cells after 48 hrs by SRB assay; format: functional, cell-based; outline: as §2
HCT-116 [9] = experiment: Induction of apoptosis in human HCT116 cells assessed as cell shrinkage after 48 hrs; format: functional, cell-based
HCT-116 [10] = experiment: Cell cycle arrest in human HCT116 cells assessed as accumulation at subG1 phase at 10 uM after 48 hrs by propidium iodide staining based flow cytometry; format: functional
HCT-116 [11] = experiment: Cell cycle arrest in human HCT116 cells assessed as accumulation at subG1 phase at 30 uM after 48 hrs by propidium iodide staining based flow cytometry; format: functional
HCT-116 [12] = experiment: Induction of apoptosis in human HCT116 cells assessed as activation of PARP cleavage at 10 to 30 uM after 48 hrs by Western blot analysis; format: functional, cell-based
Outline: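 HCT116 cells were treated with the indicated concentrations for 48 h. Lysates were prepared in SDS sample buffer and 10–30 μg protein was separated by SDS-PAGE, blotted to PVDF and blocked in 5% BSA. Cleaved caspase-8, -9, -3 and PARP were detected by ECL.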

HCT-116 [13] = experiment: Induction of apoptosis in human HCT116 cells assessed as increase in t-BID levels after 48 hrs by Western blot analysis; format: functional, cell-based
HCT-116 [14] = experiment: Induction of autophagy in human HCT116 cells assessed as increase in LC3-2 expression at 30 uM at 24 hrs by Western blot analysis; format: functional, cell-based
HCT-116 [15] = experiment: Induction of autophagy in human HCT116 cells assessed as increase in beclin 1 expression at 30 uM at 24 hrs by Western blot analysis; format: functional, cell-based
HCT-116 [16] = experiment: Induction of apoptosis in human HCT116 cells assessed as PARP cleavage at 30 uM upto 48 hrs by Western blot analysis; format: functional, cell-based
Outline: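 Time course: HCT116 cells were exposed to 30 μM compound for 6, 12, 24, 36 and 48 h. LC3-II, beclin 1, cleaved caspase-8 and cleaved PARP were measured by Western blot (SDS-PAGE, PVDF, ECL) with β-actin as internal standard.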

HCT-116 [17] = experiment: Growth inhibition of human HCT116 cells at 5 to 40 uM in presence of autophagy inhibitor 3-MA after 48 hrs by SRB assay; format: functional, cell-based
Outline: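 SRB proliferation assay on HCT116 cells given graded concentrations for 48 h with or without 2 mM 3-MA. Cells were TCA-fixed, stained with 0.4% SRB, solubilized in 10 mM Tris pH 10.0 and read at 515 nm. Growth was normalized to day-zero and vehicle wells. Means ± SD, n = 3.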

HCT-116 [18] = experiment: Induction of caspase 8 cleavage in human HCT116 cells at 30 uM after 48 hrs in presence of caspase 8 inhibitor z-IETD-FMK by Western blot analysis; format: functional, cell-based
Outline: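 HCT116 cells were cultured 48 h with 30 μM compound, with or without 20 μM z-IETD-FMK. Lysates were made in SDS loading buffer and 10–30 μg protein was resolved by 6–15% SDS-PAGE and transferred to PVDF. Blots were probed for cleaved caspase-8, beclin 1, cleaved beclin 1 and LC3-II, and detected by ECL.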

[19] = Toxicity in BALB/c-nu mouse xenografted with human HCT116 cells assessed as overt toxicity at 2.5 to 5 mg/kg, ip administered three times per week for 28 days measured during compound dosing relative to control; format: organism-based; conditions: in vivo, 672 h
Outline: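 Nude mice carried subcutaneous flank HCT116 implants (2 × 10^6 cells in 200 μL medium). At about 200 mm3 they were randomised into groups of five. Compound at 2.5 or 5 mg/kg in saline with 0.5% Tween 80 was given ip three times weekly for 4 weeks; controls received vehicle. Body weight was monitored throughout for toxicity.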

Mus musculus = experiment: Induction of PARP cleavage in human HCT116 cells xenografted in BALB/c-nu mouse at 2.5 to 5 mg/kg, ip administered three times per week for 28 days measured post dosing by Western blot analysis; format: functional, organism-based
Outline: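 Excised xenograft tumors (2.5 or 5 mg/kg ip, three times weekly for 28 days) were frozen. Portions were thawed on ice and homogenized in Complete Lysis Buffer, then protein was quantified. Cleaved PARP was detected by Western blot with β-actin as internal standard; blots shown are representative of three determinations.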

Chain of Cellular tumor antigen p53 (Homo sapiens) (P04637 whole entry, looked up): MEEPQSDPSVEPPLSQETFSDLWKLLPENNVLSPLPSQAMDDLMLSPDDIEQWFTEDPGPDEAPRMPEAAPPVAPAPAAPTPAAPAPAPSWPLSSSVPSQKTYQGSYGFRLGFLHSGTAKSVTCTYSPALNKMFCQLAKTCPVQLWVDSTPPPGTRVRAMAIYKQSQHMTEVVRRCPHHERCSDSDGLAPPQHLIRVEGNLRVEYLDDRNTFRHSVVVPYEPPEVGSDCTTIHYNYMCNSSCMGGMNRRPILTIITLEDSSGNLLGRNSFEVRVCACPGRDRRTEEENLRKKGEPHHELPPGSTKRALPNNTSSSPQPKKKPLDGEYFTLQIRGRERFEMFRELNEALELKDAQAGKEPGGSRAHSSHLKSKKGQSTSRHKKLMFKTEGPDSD
Chain of Mitogen-activated protein kinase; ERK1/ERK2 (Homo sapiens) (P27361 whole entry, looked up): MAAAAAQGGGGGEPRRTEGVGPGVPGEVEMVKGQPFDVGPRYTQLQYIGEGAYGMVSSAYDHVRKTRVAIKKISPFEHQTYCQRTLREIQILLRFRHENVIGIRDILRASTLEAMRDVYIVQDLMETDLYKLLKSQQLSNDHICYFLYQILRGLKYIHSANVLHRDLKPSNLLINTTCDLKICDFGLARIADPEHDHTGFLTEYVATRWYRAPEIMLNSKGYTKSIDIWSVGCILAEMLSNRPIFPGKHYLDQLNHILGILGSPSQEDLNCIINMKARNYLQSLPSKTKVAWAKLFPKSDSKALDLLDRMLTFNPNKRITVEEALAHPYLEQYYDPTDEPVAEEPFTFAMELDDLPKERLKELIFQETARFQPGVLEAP
Chain of Mitogen-activated protein kinase; ERK1/ERK2 (Homo sapiens) (P28482 whole entry, looked up): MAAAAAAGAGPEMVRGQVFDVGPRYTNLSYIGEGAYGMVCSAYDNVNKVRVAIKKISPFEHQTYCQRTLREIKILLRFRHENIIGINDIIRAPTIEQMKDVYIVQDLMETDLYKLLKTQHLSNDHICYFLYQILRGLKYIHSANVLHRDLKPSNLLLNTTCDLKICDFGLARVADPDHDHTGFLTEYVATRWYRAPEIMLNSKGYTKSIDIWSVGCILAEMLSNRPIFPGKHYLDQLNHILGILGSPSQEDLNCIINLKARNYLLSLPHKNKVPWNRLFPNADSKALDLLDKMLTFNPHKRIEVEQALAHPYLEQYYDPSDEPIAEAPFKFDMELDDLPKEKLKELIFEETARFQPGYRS

pIC50 (A549): 4.59 | pIC50 (MDA-MB-231): 4.53 | pIC50 (SNU-638): 4.83 | pIC50 (HCT-116 [1]; HCT-116, 24 h): 4.54 | inhibition [4]: Dose-dependent effect | Activity [5]: inactive | Activity [6]: Dose-dependent effect | Activity [7]: Dose-dependent effect | pIC50 (HCT-116 [8]; HCT-116, 48 h): 4.68
Compound: C[C@H]1CC[C@@]2(OC1)O[C@H]1C[C@H]3[C@@H]4CC=C5C[C@@H](O)C[C@@H](O[C@@H]6O[C@H](C)[C@H](O)[C@H](O[C@@H]7OC[C@@H](O)[C@H](O)[C@H]7O)[C@H]6O[C@@H]6O[C@H](CO)[C@@H](O)[C@H](O)[C@H]6O)[C@]5(C)[C@H]4CC[C@]3(C)[C@H]1[C@@H]2C
growth inhibition (GI) (HCT-116 [1]): Dose-dependent effect | Activity (HCT-116 [2]): Active | Activity (HCT-116 [3]): Active | growth inhibition (GI) (HCT-116 [8]): Dose-dependent effect | Activity (HCT-116 [9]): Active | Activity (HCT-116 [10]): 5.52% | Activity (HCT-116 [11]): 45.37% | Activity (HCT-116 [12]): Active | Activity (HCT-116 [13]): Dose-dependent effect | Activity (HCT-116 [14]): Active | Activity (HCT-116 [15]): Active | Activity (HCT-116 [16]): Active | growth inhibition (GI) (HCT-116 [17]): Active | Activity (HCT-116 [18]): inactive | Activity [19]: Non-Toxic | Activity (Mus musculus): Active
